Test [1] deals with T1, Adenosine receptor A3 (Homo sapiens), P0DMS8 [H272E].
T1 sequence (whole entry): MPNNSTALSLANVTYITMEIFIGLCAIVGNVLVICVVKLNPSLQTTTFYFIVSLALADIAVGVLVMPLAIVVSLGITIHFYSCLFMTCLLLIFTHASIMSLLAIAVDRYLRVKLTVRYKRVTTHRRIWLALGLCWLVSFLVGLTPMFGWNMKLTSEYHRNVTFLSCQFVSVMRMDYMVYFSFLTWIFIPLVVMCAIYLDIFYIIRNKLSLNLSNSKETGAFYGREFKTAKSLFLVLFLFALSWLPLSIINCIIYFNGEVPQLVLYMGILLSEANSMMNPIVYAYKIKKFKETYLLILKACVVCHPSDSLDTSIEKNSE
Nature of the test: (§1) Activity against human adenosine A3 receptor H272E mutant expressed in COS7 cells as measured by accumulation of inositol phosphate by PLC assay. As to conditions: COS-7. It counts as functional, cell-based.

In test [2] the target is T2, Adenosine receptor A3 (Homo sapiens, UniProt P0DMS8, H272E). Nature of the test: Displacement of [125I]I-AB-MECA from human adenosine A3 receptor H272E mutant expressed in COS7 cells. It is filed as cell-based, COS-7.
In test [3] the target is Adenosine receptor A3 (Homo sapiens, UniProt P0DMS8, T94E). The experiment in a line: Displacement of [125I]I-AB-MECA from human adenosine A3 receptor T94E mutant expressed in COS7 cells. It counts as cell-based, COS-7. A digest of the protocol: (§2)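 Receptor cDNA, wild-type or mutant with mutations confirmed by sequencing, transiently transfected into COS-7 cells with Lipofectamine 2000. […] Displacement of agonist radioligand [125I]I-AB-MECA measured; Ki values derived.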
Adenosine receptor A3 (Homo sapiens, UniProt P0DMS8, T94E), sequence (P0DMS8 whole entry T94E): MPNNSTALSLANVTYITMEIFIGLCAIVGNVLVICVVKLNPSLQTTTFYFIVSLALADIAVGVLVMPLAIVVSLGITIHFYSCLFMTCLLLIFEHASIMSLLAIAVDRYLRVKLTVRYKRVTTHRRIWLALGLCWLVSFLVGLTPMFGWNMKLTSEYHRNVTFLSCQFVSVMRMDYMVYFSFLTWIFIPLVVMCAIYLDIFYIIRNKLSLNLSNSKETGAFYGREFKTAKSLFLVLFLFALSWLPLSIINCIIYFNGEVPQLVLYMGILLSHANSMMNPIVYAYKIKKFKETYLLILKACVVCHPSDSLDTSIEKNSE
(In general: Loss of bound radioactivity is the signal in a displacement assay; it reports binding, not function.)

The target in test [4] is T3, Adenosine receptor A3 (Homo sapiens, UniProt P0DMS8).
T3 sequence (P0DMS8 whole entry): T1 sequence (whole entry) with E272H
The experiment in a line: Displacement of [125I]I-AB-MECA from wild type adenosine A3 receptor expressed in COS7 cells. It is filed as cell-based, COS-7.

In test [5] the target is Adenosine receptor A3 (Homo sapiens, UniProt P0DMS8, T94A). Nature of the test: Displacement of [125I]I-AB-MECA from human adenosine A3 receptor T94A mutant expressed in COS7 cells. It is filed as cell-based, COS-7. A digest of the protocol: as §2
Adenosine receptor A3 (Homo sapiens, UniProt P0DMS8, T94A), sequence (P0DMS8 whole entry T94A): as the sequence (P0DMS8 whole entry T94E) above, with E94A counted along it
Test [6] deals with T4, Adenosine receptor A3 (Homo sapiens) (UniProt P0DMS8).
T4 sequence (whole entry): T1 sequence (whole entry) with E272H
Nature of the test: Activity against human wild type adenosine A3 receptor expressed in COS7 cells as measured by accumulation of inositol phosphate by PLC assay. It is filed as functional, cell-based. The note with it: COS-7.

Test [7] addresses Adenosine receptor A3 (Homo sapiens, UniProt P0DMS8, H272D). The experiment in a line: Displacement of [125I]I-AB-MECA from human adenosine A3 receptor H272D mutant expressed in COS7 cells. It is filed as cell-based, COS-7. The gist of the method: as §2
Test [8] concerns the target T4, Adenosine receptor A3 (Homo sapiens). The experiment in a line: Inhibition of [125I]I-AB-MECA binding to wild type adenosine A3 receptor expressed in COS7 cells at 10 uM. It is filed as cell-based. As to conditions: COS-7.
In test [9] the test system is T1, Adenosine receptor A3 (Homo sapiens), P0DMS8 [H272E]. The experiment in a line: Inhibition of [125I]I-AB-MECA binding to human adenosine A3 receptor H272E mutant expressed in COS7 cells at 10 uM. It counts as cell-based. As to conditions: COS-7.
For test [10], the target named is Adenosine receptor A2a (Homo sapiens) (UniProt P29274). Nature of the test: Inhibition of human adenosine A2A receptor expressed in CHO cells at 10 uM. It is filed as cell-based.
Adenosine receptor A2a (Homo sapiens), sequence (P29274 whole entry): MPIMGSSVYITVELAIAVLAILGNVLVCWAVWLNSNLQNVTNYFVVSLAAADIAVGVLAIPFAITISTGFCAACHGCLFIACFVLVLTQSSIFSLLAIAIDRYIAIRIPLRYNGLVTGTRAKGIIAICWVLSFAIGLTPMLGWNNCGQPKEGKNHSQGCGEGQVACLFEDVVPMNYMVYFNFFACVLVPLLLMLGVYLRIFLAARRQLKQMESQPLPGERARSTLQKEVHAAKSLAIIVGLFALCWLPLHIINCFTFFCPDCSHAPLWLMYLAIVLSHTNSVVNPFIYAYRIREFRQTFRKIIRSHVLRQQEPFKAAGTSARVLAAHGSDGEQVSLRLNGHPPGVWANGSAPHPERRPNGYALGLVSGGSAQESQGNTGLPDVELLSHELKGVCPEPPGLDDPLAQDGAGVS
Test [11] deals with T5, Adenosine receptor A1 (Homo sapiens) (UniProt P30542).
T5 sequence (whole entry): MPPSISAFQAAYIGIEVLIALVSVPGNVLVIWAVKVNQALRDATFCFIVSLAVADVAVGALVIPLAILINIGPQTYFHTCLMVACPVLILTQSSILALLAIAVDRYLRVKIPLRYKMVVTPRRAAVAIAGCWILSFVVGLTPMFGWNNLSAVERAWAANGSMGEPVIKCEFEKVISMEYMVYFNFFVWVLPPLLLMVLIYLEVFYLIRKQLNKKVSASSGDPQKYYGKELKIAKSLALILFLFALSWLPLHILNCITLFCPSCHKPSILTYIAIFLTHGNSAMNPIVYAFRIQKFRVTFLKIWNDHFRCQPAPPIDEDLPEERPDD
Nature of the test: Inhibition of human adenosine A1 receptor expressed in CHO cells at 10 uM. It is filed as cell-based.

Test [12] addresses Adenosine receptor A3 (Homo sapiens, UniProt P0DMS8, Q167E). The experiment in a line: Displacement of [125I]I-AB-MECA from human adenosine A3 receptor Q167E mutant expressed in COS7 cells. It is filed as cell-based, COS-7. A digest of the protocol:
as §2

Test [13] deals with T2, Adenosine receptor A3. Described as §1. It is filed as functional, cell-based, COS-7.
Test [14] has as its target T6, Adenosine receptor A2b (Homo sapiens) (UniProt P29275).
T6 sequence (whole entry): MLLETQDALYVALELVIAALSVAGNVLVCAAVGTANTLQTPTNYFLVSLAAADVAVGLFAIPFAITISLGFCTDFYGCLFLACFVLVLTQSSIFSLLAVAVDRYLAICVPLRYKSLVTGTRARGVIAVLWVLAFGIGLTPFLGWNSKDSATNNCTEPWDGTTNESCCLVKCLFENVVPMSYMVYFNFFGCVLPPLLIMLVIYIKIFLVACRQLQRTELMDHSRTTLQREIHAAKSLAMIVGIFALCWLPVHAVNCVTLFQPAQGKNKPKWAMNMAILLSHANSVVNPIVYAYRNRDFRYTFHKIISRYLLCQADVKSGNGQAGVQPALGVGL
The experiment in a line: Activity against adenosine A2B receptor expressed in CHO cells by stimulation of cAMP production at 10 uM. It is filed as functional, cell-based.

Changes are numbered by the printed parent chain. The source made the active and inactive calls. The calls are words filed in the database; no cut-off is given here.

Adenosine receptor A3 (Homo sapiens, UniProt P0DMS8, Q167E), sequence (P0DMS8 whole entry Q167E): as the sequence (P0DMS8 whole entry T94E) above, with E94T, Q167E counted along it
Adenosine receptor A3 (Homo sapiens, UniProt P0DMS8, H272D), sequence (P0DMS8 whole entry H272D): as the sequence (P0DMS8 whole entry T94E) above, with E94T, H272D counted along it

Broadly, the Ki is the dissociation constant of the complex between target and ligand, obtained from inhibition or displacement. Read a high Ki as lower affinity. Turning to `CNC(=O)[C@H]1O[C@@H](n2cnc3c(NCc4cccc(I)c4)ncnc32)[C@H](O)[C@@H]1N=[N+]=[N-]`, the result in test [1] and in test [6] was inactive. For the same molecule, the Ki in test [2] stood at 186 nM; in test [3] it was 2000 nM; in [4], 2260 nM; in test [5], 1.37 µM; in [7] it was 140 nM.

A word on the inhibition: it is the share of the control response that was lost under treatment. A lower inhibition goes with a response near the control. Regarding `NC[C@H]1[C@@H](O)[C@H](n2cnc3c(N)ncnc32)O[C@@H]1CO`, the inhibition worked out at 3% in test [8] and 2% in test [9].

`CNC(=O)[C@H]1O[C@@H](n2cnc3c(NCc4cccc(I)c4)ncnc32)[C@H](O)[C@@H]1NC(N)=O`: the inhibition in test [8] was 5%; in test [10] it was below 10%; in test [11], below 10%. The Ki in test [2] was 2700 nM.

For `CNc1ncnc2c1ncn2[C@@H]1O[C@H](CO)[C@@H](NC(N)=O)[C@H]1O`, the inhibition is 3% in test [8], below 10% in [10], below 10% in [11] and 30% in test [9].

As to `CC(=O)NC[C@H]1[C@@H](O)[C@H](n2cnc3c(NCc4cccc(I)c4)ncnc32)O[C@@H]1CO`, the inhibition in test [8] is 15%. In addition, the Ki in test [2] is 700 nM; in [12], above 10 µM; in [3] it was above 10000 nM; in [4], above 10000 nM; in test [5] it was above 10 µM; in test [7], 1000 nM.

For the molecule `CNC(=O)[C@H]1O[C@@H](n2cnc3c(NCc4cc(Cl)ccc4OC)ncnc32)[C@H](O)[C@@H]1CN`, the Ki in test [2] was 592 nM; in test [12] it was 7.2 µM; in test [3], 850 nM; in [4], 557 nM; in test [7], 390 nM.

Turning to `COc1ccc(Cl)cc1CNc1ncnc2c1ncn2[C@@H]1O[C@H](CO)[C@@H](CN)[C@H]1O`, the Ki in test [2] was 709 nM; in [12], above 10 µM; in test [3] it was above 10000 nM; in test [4] it was 13800 nM; in test [5], 9.8 µM; in [7], 2000 nM.

On to `NNC(=O)[C@H]1O[C@@H](n2cnc3c(N)ncnc32)[C@H](O)[C@@H]1O`, for which the Ki is above 10000 nM in test [2] and 1500 nM in [4].

In the case of `CNC(=O)[C@H]1O[C@@H](n2cnc3c(NC)ncnc32)[C@H](O)[C@@H]1NC(N)=O`, the inhibition in test [8] is 7%; in test [10], below 10%; in test [11], below 10%; in test [9] it was 7%.

For `[N-]=[N+]=NC[C@H]1S[C@@H](n2cnc3c(NCc4cccc(I)c4)ncnc32)[C@H](O)[C@@H]1O`, the outcome in [1] and in test [6] was inactive. Further, the values for the Ki in test [2] and in test [4] were 230 nM and 22 nM, respectively.

As for `NC[C@H]1[C@@H](O)[C@H](n2cnc3c(NCc4cccc(I)c4)ncnc32)O[C@@H]1CO`, the Ki in test [2] was 610 nM; in test [12] it was above 10 µM; in test [3], 10000 nM; in test [4] it was 9500 nM; in test [5] it was 10.7 µM; in [7] it was 850 nM.

In the case of `CNC(=O)[C@H]1O[C@@H](n2cnc3c(NCc4cccc(I)c4)ncnc32)[C@H](O)[C@@H]1CN`, the Ki in test [2] was found to be 185 nM; in test [12], 0.57 µM; in [3], 110 nM; in test [4], 137 nM; in [5], 0.12 µM; in test [7], 120 nM.

Regarding `NC(=O)N[C@H]1[C@@H](O)[C@H](n2cnc3c(NCc4cccc(I)c4)nc(Cl)nc32)O[C@@H]1CO`, the inhibition was 47% in test [8], below 10% in test [10] and 34% in test [11]. The Ki in test [2] worked out at 200 nM.

A word on the EC50: it is the concentration that produces a half-maximal response. `NC(=O)N[C@H]1[C@@H](O)[C@H](n2cnc3c(NCc4cccc(I)c4)ncnc32)O[C@@H]1CO` showed an EC50 in test [13] of 180 nM. In addition, the results for the inhibition in [8], in [10] and in [11] were 9%, below 10% and below 10%, respectively. In addition, the Ki in [2] was 220 nM; in [12] it was above 100 µM; in test [3] it was above 10000 nM; in test [4] it was above 10000 nM; in [5] it was above 10 µM; in test [7] it was 470 nM. Further, the result in test [14] was inactive.

Values taken from ChEMBL document CHEMBL1147643 (J Med Chem, 2006).
